This is a sample that favours compounds with a hit; in the whole collection about 3.5% have one here.
APP 5'UTR act = APP 5'UTR luciferase reporter activation; SH-SY5Y APP 5'UTR luciferase reporter, luminescence; zero percent = DMSO vehicle wells; activation, % at 2 µM; 1% of 190,000 active;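 active = activation above a set limit, based on mean plus 3 SD of controls, cut at about 140% in these data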
FLuc stim CS = firefly luciferase counter-screen for stimulation assays; P08659; ATPlite luciferase biochemical, luminescence, 10 min; 0 = ATP-free wells, 1 = DMSO control; 200,000 tested, under 10 active; activation factor at 10 µM;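 active = luciferase activation factor, scaled between plate controls, of at least 2 with compound at 10 µM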
Target sequence (P08659 whole entry, looked up): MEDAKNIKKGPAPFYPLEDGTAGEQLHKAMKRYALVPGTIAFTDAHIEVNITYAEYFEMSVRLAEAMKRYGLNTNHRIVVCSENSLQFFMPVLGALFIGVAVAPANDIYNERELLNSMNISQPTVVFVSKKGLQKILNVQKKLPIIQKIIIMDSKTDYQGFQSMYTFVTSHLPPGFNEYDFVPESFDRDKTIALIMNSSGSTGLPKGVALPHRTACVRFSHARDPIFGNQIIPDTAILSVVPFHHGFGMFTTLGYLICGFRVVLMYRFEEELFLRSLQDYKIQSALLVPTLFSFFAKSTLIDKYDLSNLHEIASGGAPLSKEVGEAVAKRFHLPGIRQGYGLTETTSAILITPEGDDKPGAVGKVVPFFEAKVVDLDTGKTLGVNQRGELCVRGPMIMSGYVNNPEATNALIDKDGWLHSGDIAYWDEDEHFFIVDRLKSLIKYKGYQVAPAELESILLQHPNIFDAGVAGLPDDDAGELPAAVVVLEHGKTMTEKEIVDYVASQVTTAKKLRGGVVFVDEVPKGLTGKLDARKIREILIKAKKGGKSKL
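Material: luciferase plus luciferin reagent, cell-free. Medium: PBS buffer for ATP. Also added: ATP substrate, dispensed from a 10.24 µM working solution in PBS. Doses: test compounds dosed from 2 mM stocks in 100% DMSO. Incubation: 10 min post-reagent at room temperature. Technique: light output (luminescence). Read-out basis: luminescence gain marking luciferase activators.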
NF-kB neuron act = NF-kB expression increase, human neuronal cells; NF-kB reporter expression; hits give high values; fold change at 12.5 µM; AID 1239; 1.6% of 190,000 active; in the data active = fold change above about 3.3
FLuc inhib CS = Photinus pyralis luciferase inhibition counter-screen; ATPLite firefly luciferase biochemical luminescence, 10 min; P08659; inhibition, % at 10 µM; 1.5% of 200,000 active;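 active = inhibition above about 50% when tested at 10 µM, limit read from the data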
STAT1 activator = activators of IFN-gamma induced STAT1 signaling. NIH 3T3 STAT1-luciferase reporter, luminescence; 100% = IFN-gamma alone, no compound. activation (% of control), % at 5.5 µM. 2.6% of 200,000 active. AID 932;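 active = activation above the screen-wide mean activation plus 3 SD, cut at about 130% in these data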;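 also: raw ratio to IFN-gamma control signal so 100% means no change and 0% no light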
Pf gamet viab = kills late stage P. falciparum gametocytes; AID 743093; 0.065% of 150,000 active; P. falciparum stage V gametocytes, ATP luminescence, 24 h; inhibition, % at 10.9 µM;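 active = inhibition above the mean plus 3 SD of compounds within the control limits, set per campaign, cut at about 38% in these data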;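 also: 0% = DMSO wells and 100% = medium only without gametocytes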
STAT1 activ conf = STAT1 activation, confirmation assay; shares compounds with STAT1 activator; NIH 3T3 STAT1-luciferase reporter, IFN-gamma potentiation, luminescence; 100% = IFN-gamma EC80 alone, no compound; activation (% of control), % at 5.7 µM; 97% of 1,200 active;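 active = activation above a set limit carried over from the earlier primary STAT1 screen, cut at about 140% in these data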;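 also: simple ratio to median IFN-gamma plus DMSO wells so 0% means no light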
NFkB act STAT1ct = activates NF-kappaB, counter-screen to STAT1 activators; HEK293T NF-kB luciferase reporter, TNF-alpha stimulated, luminescence; 100% = TNF-alpha with vehicle only; AID 1306; activation (% of control), % at 5.7 µM; shares compounds with STAT1 activator; 43% of 1,200 active;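 active = activation above the mean of solvent-only control wells plus 3 SD, set per campaign, cut at about 130% in these data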;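 also: TNF-alpha given at a submaximal dose yielding about 80% of full reporter signal; values are well signal over median control so 100% means no change and 0% no light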
STAT3 act 2 = activates human STAT3, counter-screen to STAT1 activators | shares compounds with STAT1 activator | U3A cells STAT3-luciferase reporter, IL-6, luminescence; cells lack STAT1; 100 = IL-6 alone, no compound effect | activation (% of control), % at 5.7 µM | 46% of 1,200 active;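 active = activation above the solvent-only control well mean plus 3 SD, set per plate batch, cut at about 110% in these data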;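 also: 0% = no luminescence and 100% = median IL-6 plus DMSO wells; higher means more STAT3 reporter activation so hits are non-selective activators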
Starred values were filed as active, the others as inactive.

Screening CCCCOC(=O)Nc1nc2ccccc2s1 returned APP 5'UTR act 12.0, FLuc stim CS 0.7, NF-kB neuron act 5.42*, FLuc inhib CS 26.2, STAT1 activator 153.0*, Pf gamet viab -13.3, STAT1 activ conf 213.2*, NFkB act STAT1ct 133.1 and STAT3 act 2 105.0.
O=C(Nc1nc2ccccc2s1)C1CCCO1 (stereo unspecified) was read as APP 5'UTR act 48.6, FLuc stim CS 0.8, NF-kB neuron act 2.62, FLuc inhib CS 17.8, STAT1 activator 151.0*, Pf gamet viab 23.2, STAT1 activ conf 166.3*, NFkB act STAT1ct 122.2 and STAT3 act 2 108.1.
For CC1CCc2nc(NC(=O)C3CCCO3)sc2C1 (stereo unspecified) the results were APP 5'UTR act 172.2*, FLuc stim CS 0.5, NF-kB neuron act 3.51*, FLuc inhib CS 48.2, STAT1 activator 160.8*, Pf gamet viab 1.3, STAT1 activ conf 189.0*, NFkB act STAT1ct 102.5 and STAT3 act 2 96.4.
For CCc1cc2cc(C(=O)Nc3ccc(C)cc3)sc2s1 the results were APP 5'UTR act 16.1, FLuc stim CS 1, NF-kB neuron act 1.43, FLuc inhib CS 3.1 and STAT1 activator 123.0.
Screening COc1cccc(/C=N/NC(=O)C(=O)N/N=C/c2cccc(OC)c2O)c1O returned APP 5'UTR act -1.3, FLuc stim CS 1.1, NF-kB neuron act 1.01, FLuc inhib CS -5.5, STAT1 activator 103.5 and Pf gamet viab 1.7.
`Cc1c(-c2csc(N)n2)cnn1C` gave APP 5'UTR act 2.3, FLuc stim CS 1.1, NF-kB neuron act 1.32, FLuc inhib CS -6.5, STAT1 activator 97.7 and Pf gamet viab -11.9.
`Cc1cccc(NC(=O)Nc2cc(C)cc(C)n2)c1` gave APP 5'UTR act 173.1*, FLuc stim CS 0.7, NF-kB neuron act 2.67, FLuc inhib CS 25.7, STAT1 activator 168.7*, Pf gamet viab 3.0, STAT1 activ conf 193.4*, NFkB act STAT1ct 121.0 and STAT3 act 2 99.8.
Screening COc1cccc(-c2cc(C(=O)N3CCCCC3C)no2)c1 (stereo unspecified) returned APP 5'UTR act 132.7, FLuc stim CS 0.7, NF-kB neuron act 3.61*, FLuc inhib CS 27.6, STAT1 activator 153.7*, STAT1 activ conf 181.0*, NFkB act STAT1ct 133.7* and STAT3 act 2 122.7*.
For Cc1ccc(/C=C2/CCc3c([nH]c4ccccc34)C2=O)cc1 the results were APP 5'UTR act 156.4*, FLuc stim CS 0.6, NF-kB neuron act 2.53, FLuc inhib CS 44.1, STAT1 activator 161.3*, Pf gamet viab 2.4, STAT1 activ conf 188.0*, NFkB act STAT1ct 140.5* and STAT3 act 2 113.7*.
For CN(/N=C/c1ccc2c(c1)OCO2)c1ccccc1 the results were APP 5'UTR act 93.1, FLuc stim CS 0.8, NF-kB neuron act 2.21, FLuc inhib CS 23.9, STAT1 activator 155.1*, Pf gamet viab 5.4, STAT1 activ conf 180.5*, NFkB act STAT1ct 138.7* and STAT3 act 2 108.3.
`CNc1nc(-c2ccc3c(c2)CCN3C(=O)c2ccccc2F)cs1` gave APP 5'UTR act 207.9*, FLuc stim CS 0.4, NF-kB neuron act 7.49*, FLuc inhib CS 64.9*, STAT1 activator 159.1*, STAT1 activ conf 215.4*, NFkB act STAT1ct 142.6* and STAT3 act 2 96.4.
Screening Cc1cccc(NC(=O)COC(=O)c2ccc3c(c2)OCO3)c1C returned APP 5'UTR act 21.4, FLuc stim CS 1, NF-kB neuron act 1.04, FLuc inhib CS -4.5, STAT1 activator 105.3 and Pf gamet viab -40.9.
Screening Nc1ccccc1SCC(=O)N1CCc2ccccc21 returned APP 5'UTR act 20.4, FLuc stim CS 0.9, NF-kB neuron act 1.81, FLuc inhib CS 8.8, STAT1 activator 115.5 and Pf gamet viab -13.6.
`Cc1cccc(NC(=O)c2c(O)c3ccccc3n(C)c2=O)c1` gave Pf gamet viab -24.9.
`Cc1cccc(/N=C/c2c(O)[nH]c3ccccc23)n1` gave APP 5'UTR act 122.5, FLuc stim CS 0.6, NF-kB neuron act 3.43*, FLuc inhib CS 36.4, STAT1 activator 158.4*, STAT1 activ conf 170.6*, NFkB act STAT1ct 111.6 and STAT3 act 2 124.4*.
Screening NS(=O)(=O)c1ccc(CCNC(=O)c2cc(-c3ccc(Br)cc3)nc3ccccc23)cc1 returned APP 5'UTR act -5.4, FLuc stim CS 1, NF-kB neuron act 0.71, FLuc inhib CS 3.6, STAT1 activator 105.2 and Pf gamet viab -27.8.
Screening Cc1nn(-c2nnc(NC3CCCCC3)nn2)c(C)c1Br returned APP 5'UTR act 134.2, FLuc stim CS 0.8, NF-kB neuron act 2.78, FLuc inhib CS 24.5, STAT1 activator 163.8*, STAT1 activ conf 184.5*, NFkB act STAT1ct 132.8 and STAT3 act 2 121.7*.
`O=C(Nc1ccc(OCc2ccccc2)cc1)c1cccs1` gave Pf gamet viab 1.0.
CCOc1ccc2nc(NC(=O)NC3CCCCC3)sc2c1 was read as APP 5'UTR act 35.1, FLuc stim CS 1, NF-kB neuron act 1.28, FLuc inhib CS 2.9 and STAT1 activator 112.0.
For CC(C)N=Cc1c(O)[nH]c2ccccc12 the results were APP 5'UTR act -3.7, FLuc stim CS 1, NF-kB neuron act 1.42, FLuc inhib CS -1.9 and STAT1 activator 95.9.
Screening CC(=O)Nc1cccc(-c2csc(Nc3cc(C)ccn3)n2)c1 returned APP 5'UTR act 138.4*, FLuc stim CS 0.7, NF-kB neuron act 2.4, FLuc inhib CS 30.7, STAT1 activator 151.6*, STAT1 activ conf 174.3*, NFkB act STAT1ct 129.8 and STAT3 act 2 114.7*.
For Cc1ncsc1C(=O)Nc1nc2c(s1)CCCC2 the results were APP 5'UTR act 100.6, FLuc stim CS 0.5, NF-kB neuron act 3.17, FLuc inhib CS 45.4, STAT1 activator 153.9*, STAT1 activ conf 174.8*, NFkB act STAT1ct 124.4 and STAT3 act 2 105.2.
For Oc1ccc(O)c(Cc2nc3ccccc3s2)c1 the results were APP 5'UTR act 11.8, FLuc stim CS 1, NF-kB neuron act 1.9, FLuc inhib CS -2.2, STAT1 activator 87.2 and Pf gamet viab -13.3.

Screens as filed in PubChem BioAssay.
